The conditions of series [1]: cited from earlier work.
For series [2] the following is noted: cited from earlier work. The source holds these as a separate data set.
Another series has as its system Se.TRPMPZQ. Put plainly: Functional profiling. The class given is cell-based, Spirometra erinaceieuropaei.
The test system of series [3] is E. multilocularis protoscoleces. Put plainly: Cestode motility assay on protoscoleces. Format: cell-based. To be noted: Echinococcus multilocularis, read-out: EC50, motility of E. multilocularis protoscoleces.
Another series has as its target Eg.TRPMPZQ (Echinococcus granulosus, UniProt W6UVV9). Put plainly: Ca2+ reporter assay in HEK293 cells, Eg.TRPMPZQ. Format: cell-based. The following applies: EC50 at Eg.TRPMPZQ / EC50 at Sm.TRPMPZQ. A general note: A reporter such as luciferase makes a cellular process visible.
In a further series the test system is Sm.TRPMPZQ[D1677E]. Put plainly: Functional profiling at Sm.TRPMPZQ[D1677E] mutant. The class given is cell-based, Schistosoma mansoni. To be noted: construct lacks the cestode-specific S1 histidine. In short, it runs like this: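 Transiently transfected HEK293 cells (Lipofectamine-2000) replated after 24 h at 20,000 cells/well. 24 h later, loaded with Fluo-4 NW for 1 h at 37 °C in HBSS with 2.5 mM probenecid and 20 mM HEPES. FLIPR Ca2+ read at room temperature: 20 s baseline, then compound, then 250 s. Peak minus basal, normalized to (±)-PZQ at the same channel. Three-parameter fit, bottom fixed at 0%. EC50 mean ± SEM, n ≥ 3 transfections.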

The conditions of series [4]: in humans; cited from earlier work.

The text below walks through data of publication PMC12853403 (ACS infectious diseases, 2025).

Structures are written as SMILES.

By EC50 is commonly meant the concentration giving half of the maximal effect.

Consider `O=C(C1CCCCC1)N1CC(=O)N2CCCc3ccccc3C2C1` (stereo not shown) [epsiprantel], for which the “absorption from the gastrointestinal tract” value in series [1] is “poorly absorbed”. Also, the solubility entry in series [2] is “very insoluble”.
For `O=C(C1CCCCC1)N1CC(=O)N2CCc3ccccc3[C@@H]2C1` [(R)-PZQ], the EC50 amounted to 1000 ± 300 nM with Se.TRPMPZQ (read-out: EC50 at Se.TRPMPZQ, mean ± SEM) and 7.7 ± 1.3 nM in series [3]. In the series with Se.TRPMPZQ (relative to (R)-PZQ at Eg.TRPMPZQ), the “efficacy (Bmax) at Se.TRPMPZQ” value is reported as 17 ± 0.8 % of (R)-PZQ at Eg.TRPMPZQ. For the same compound, the “difference in potency between Eg.TRPMPZQ and Sm.TRPMPZQ” value at Eg.TRPMPZQ was ~ 4 fold.
As to `O=C(C1CCCCC1)N1CC(=O)N2CCc3ccccc3C2C1` (stereo not shown) [PZQ, praziquantel], the “agonist character at Se.TRPMPZQ” value in the series on Se.TRPMPZQ is given as “partial agonist”. The “activity at Sm.TRPMPZQ[D1677E] mutant” value with Sm.TRPMPZQ[D1677E] was “unable to be activated”. The half time in series [4] is 2 to 3 h.
As to `O=C(C1CCCCC1)N1CC(=O)N2CCc3ccccc3[C@H]2C1` [(S)-PZQ], the “difference in potency between Eg.TRPMPZQ and Sm.TRPMPZQ” value at Eg.TRPMPZQ is ~ 100 fold.
